In ChEMBL document CHEMBL1123757, “Selective thromboxane synthetase inhibitors and antihypertensive agents. New derivatives of 4-hydrazino-5H-pyridazino[4,5-b]indole, 4-hydrazinopyridazino[4,5-a]indole, and related compounds” (J Med Chem, 1987):

What was measured:
Rattus norvegicus [1] = experiment: Antihypertensive activity in spontaneously hypertensive rats (SHR) measured by percentage fall in cardiac rhythm (CR) at 1 mg/kg administered intraperitoneally at 3 h; type: functional, Heart; conditions: route intraperitoneal
Procedure, shortened: (§1)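 Unanesthetized Okamoto-strain SHR, male and female, 8 weeks old, 300–350 g, systolic pressure ≥190 mmHg, heart rate 400–650 beats/min; five animals per dose. Given ip at 2.5 mL/kg, dissolved or suspended in normal saline or saline with 0.2% (carboxymethyl)cellulose and 1.0% Tween 80. Tail AP and CR recorded by mechanical transduction at set times; reported as percentage fall from control.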

Homo sapiens [2] = species on record: Homo sapiens; experiment: In vitro inhibition of platelet aggregation induced by ADP-II (PRP incubated for 60 minutes at 37 degree C) at 10e-5 M; type: functional; conditions: 1 h
Procedure, shortened: (§2)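 Human venous blood anticoagulated with 3.8% sodium citrate (1:9). PRP from centrifugation at 800 rpm for 10 min at room temperature. Count adjusted with PPP to […]. Compound in saline with 10% ethylene glycol is added to PRP and incubated at 37 °C before the agonist. Agonists: ADP 2×10^-5 M, AA 0.6 mM, PGH2 2.8 μM, adrenaline 0.6 μM. Born absorbance aggregometry; n = 5.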

Rattus norvegicus [3] = experiment: Antihypertensive activity in spontaneously hypertensive rats (SHR) measured by percentage fall in arterial pressure (AP) at 5 mg/kg administered intraperitoneally at 1 h; type: functional, Artery; conditions: route intraperitoneal; procedure, shortened: as §1
Rattus norvegicus [4] = experiment: Antihypertensive activity in spontaneously hypertensive rats (SHR) measured by percentage fall in cardiac rhythm (CR) at 25 mg/kg administered intraperitoneally at 24 h; type: functional, Heart; conditions: route intraperitoneal; procedure, shortened: as §1
Rattus norvegicus [5] = experiment: Antihypertensive activity in spontaneously hypertensive rats (SHR) measured by percentage fall in arterial pressure (AP) at 25 mg/kg administered perorally at 1 h; type: functional, Artery; conditions: route oral
Procedure, shortened: (§3)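 Oral dosing at 2.5 mL/kg to unanesthetized male and female Okamoto-strain SHR (8 weeks old, 300–350 g, systolic pressure ≥190 mmHg, heart rate 400–650 beats/min), five per dose. Vehicle was normal saline or saline with 0.2% (carboxymethyl)cellulose and 1.0% Tween 80. AP measured on the tail by mechanical transduction at set times; expressed as percentage fall from control.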

Rattus norvegicus [6] = experiment: Antihypertensive activity in spontaneously hypertensive rats (SHR) measured by percentage fall in cardiac rhythm (CR) at 1 mg/kg administered intraperitoneally at 1 h; type: functional, Heart; conditions: route intraperitoneal; procedure, shortened: as §1
Rattus norvegicus [7] = experiment: Antihypertensive activity in spontaneously hypertensive rats (SHR) measured by percentage fall in arterial pressure (AP) at 25 mg/kg administered intraperitoneally at 1 h; type: functional, Artery; conditions: route intraperitoneal; procedure, shortened: as §1
Rattus norvegicus [8] = experiment: Antihypertensive activity in spontaneously hypertensive rats (SHR) measured by percentage fall in arterial pressure (AP) at 5 mg/kg administered perorally at 3 h; type: functional, Artery; conditions: route oral; procedure, shortened: as §3
Rattus norvegicus [9] = experiment: Antihypertensive activity in spontaneously hypertensive rats (SHR) measured by percentage fall in cardiac rhythm (CR) at 25 mg/kg administered intraperitoneally at 5 h; type: functional, Heart; conditions: route intraperitoneal
Procedure, shortened: (§4)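 Conscious SHR (Okamoto strain), 8 weeks old, male and female, 300–350 g, systolic BP ≥190 mmHg, CR 400–650 beats/min. Given ip or po at 2.5 mL/kg in normal saline or saline with 0.2% (carboxymethyl)cellulose and 1.0% Tween 80. Tail AP and CR recorded by mechanical transduction at 1, 3, 5 and 24 h, five animals per dose. Effect expressed as % fall versus control.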

Rattus norvegicus [10] = experiment: Antihypertensive activity in spontaneously hypertensive rats (SHR) measured by percentage fall in arterial pressure (AP) at 25 mg/kg administered intraperitoneally at 24 h; type: functional, Artery; conditions: route intraperitoneal; procedure, shortened: as §1
Rattus norvegicus [11] = experiment: Antihypertensive activity in spontaneously hypertensive rats (SHR) measured by percentage fall in arterial pressure (AP) at 5 mg/kg administered intraperitoneally at 24 h; type: functional, Artery; conditions: route intraperitoneal; procedure, shortened: as §1
Rattus norvegicus [12] = experiment: Antihypertensive activity in spontaneously hypertensive rats (SHR) measured by percentage fall in arterial pressure (AP) at 25 mg/kg administered perorally at 3 h; type: functional, Artery; conditions: route oral; procedure, shortened: as §3
Rattus norvegicus [13] = experiment: Antihypertensive activity in spontaneously hypertensive rats (SHR) measured by percentage fall in arterial pressure (AP) at 5 mg/kg administered intraperitoneally at 5 h; type: functional, Artery; conditions: route intraperitoneal; procedure, shortened: as §1
Rattus norvegicus [14] = experiment: Percent fall in systolic blood pressure, directly measured on carotid (iv on the jugular vein) of spontaneously hypertensive rats at 1 mg/kg after 30 minutes; type: functional, Artery
Procedure, shortened: (§5)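 Anesthetized (sodium pentobarbital, 70 mg/kg) male and female Okamoto SHR, 8 weeks old, 300–350 g. Given iv into the jugular vein in normal saline. Arterial pressure and cardiac rhythm are recorded directly from the carotid by polygraph at set times after dosing. Each is expressed as percent change from the pre-dose control value.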

Rattus norvegicus [15] = experiment: Antihypertensive activity in spontaneously hypertensive rats (SHR) measured by percentage fall in cardiac rhythm (CR) at 5 mg/kg administered perorally at 1 h; type: functional, Heart; conditions: route oral; procedure, shortened: as §4
Homo sapiens [16] = species on record: Homo sapiens; experiment: In vitro inhibition of platelet aggregation induced by ADP-II (PRP incubated for 5 minutes at 37 degree C) at 10e-5 M; type: functional; procedure, shortened: as §2
Rattus norvegicus [17] = experiment: Antihypertensive activity in spontaneously hypertensive rats (SHR) measured by percentage fall in arterial pressure (AP) at 5 mg/kg administered intraperitoneally at 3 h; type: functional, Artery; conditions: route intraperitoneal; procedure, shortened: as §1
Rattus norvegicus [18] = experiment: Percent fall in systolic blood pressure, directly measured on carotid (iv on the jugular vein) of spontaneously hypertensive rats at 1 mg/kg after 5 minutes; type: functional, Artery; procedure, shortened: as §5
Rattus norvegicus [19] = experiment: Antihypertensive activity in spontaneously hypertensive rats (SHR) measured by percentage fall in arterial pressure (AP) at 1 mg/kg administered intraperitoneally at 3 h; type: functional, Artery; conditions: route intraperitoneal; procedure, shortened: as §1
Rattus norvegicus [20] = experiment: Antihypertensive activity in spontaneously hypertensive rats (SHR) measured by percentage fall in arterial pressure (AP) at 25 mg/kg administered intraperitoneally at 5 h; type: functional, Artery; conditions: route intraperitoneal; procedure, shortened: as §1
Rattus norvegicus [21] = experiment: Antihypertensive activity in spontaneously hypertensive rats (SHR) measured by percentage fall in cardiac rhythm (CR) at 25 mg/kg administered intraperitoneally at 3 h; type: functional, Heart; conditions: route intraperitoneal; procedure, shortened: as §1
Rattus norvegicus [22] = experiment: Percent fall in systolic blood pressure, directly measured on carotid (iv on the jugular vein) of spontaneously hypertensive rats at 1 mg/kg after 45 minutes; type: functional, Artery; procedure, shortened: as §5
Rattus norvegicus [23] = experiment: Percent fall in systolic blood pressure, directly measured on carotid (iv on the jugular vein) of spontaneously hypertensive rats at 1 mg/kg after 60 minutes; type: functional, Artery; procedure, shortened: as §5
Rattus norvegicus [24] = experiment: Percent fall in systolic blood pressure, directly measured on carotid (iv on the jugular vein) of spontaneously hypertensive rats at 1 mg/kg after 15 minutes; type: functional, Artery; procedure, shortened: as §5
Rattus norvegicus [25] = experiment: Antihypertensive activity in spontaneously hypertensive rats (SHR) measured by percentage fall in cardiac rhythm (CR) at 1 mg/kg administered intraperitoneally at 24 h; type: functional, Heart; conditions: route intraperitoneal; procedure, shortened: as §1
Rattus norvegicus [26] = experiment: Antihypertensive activity in spontaneously hypertensive rats (SHR) measured by percentage fall in cardiac rhythm (CR) at 1 mg/kg administered intraperitoneally at 5 h; type: functional, Heart; conditions: route intraperitoneal; procedure, shortened: as §1
Rattus norvegicus [27] = experiment: Antihypertensive activity in spontaneously hypertensive rats (SHR) measured by percentage fall in arterial pressure (AP) at 1 mg/kg administered intraperitoneally at 1 h; type: functional, Artery; conditions: route intraperitoneal; procedure, shortened: as §1
Rattus norvegicus [28] = experiment: Antihypertensive activity in spontaneously hypertensive rats (SHR) measured by percentage fall in arterial pressure (AP) at 25 mg/kg administered intraperitoneally at 3 h; type: functional, Artery; conditions: route intraperitoneal; procedure, shortened: as §1
Rattus norvegicus [29] = experiment: Percent fall in systolic blood pressure, directly measured on carotid (iv on the jugular vein) of spontaneously hypertensive rats at 1 mg/kg after 10 minutes; type: functional, Artery; procedure, shortened: as §5
Rattus norvegicus [30] = experiment: Antihypertensive activity in spontaneously hypertensive rats (SHR) measured by percentage fall in arterial pressure (AP) at 5 mg/kg administered perorally at 1 h; type: functional, Artery; conditions: route oral; procedure, shortened: as §3
Rattus norvegicus [31] = experiment: Antihypertensive activity in spontaneously hypertensive rats (SHR) measured by percentage fall in cardiac rhythm (CR) at 5 mg/kg administered intraperitoneally at 5 h; type: functional, Heart; conditions: route intraperitoneal; procedure, shortened: as §4
Rattus norvegicus [32] = experiment: Percent fall in systolic blood pressure, directly measured on carotid (iv on the jugular vein) of spontaneously hypertensive rats at 1 mg/kg after 75 minutes; type: functional, Artery; procedure, shortened: as §5
Rattus norvegicus [33] = experiment: Percent fall in systolic blood pressure, directly measured on carotid (iv on the jugular vein) of spontaneously hypertensive rats at 1 mg/kg after 90 minutes; type: functional, Artery; procedure, shortened: as §5
Rattus norvegicus [34] = experiment: Antihypertensive activity in spontaneously hypertensive rats (SHR) measured by percentage fall in cardiac rhythm (CR) at 25 mg/kg administered perorally at 1 h; type: functional, Heart; conditions: route oral; procedure, shortened: as §4

CCOc1ccc2[nH]c3c(NN)nncc3c2c1.Cl
Decrease in CR (Rattus norvegicus [1]): -5%
inhibition at 10 µM (Homo sapiens [2]): 100%
Decrease in AP (Rattus norvegicus [3]): 59%
Decrease in CR (Rattus norvegicus [4]): -11%
Decrease in AP (Rattus norvegicus [5]): 16%
Decrease in CR (Rattus norvegicus [6]): 6%
Decrease in AP (Rattus norvegicus [7]): 57%
Decrease in AP (Rattus norvegicus [8]): 10%
Decrease in CR (Rattus norvegicus [9]): -20%
Decrease in AP (Rattus norvegicus [10]): 34%
Decrease in AP (Rattus norvegicus [11]): 12%
Decrease in AP (Rattus norvegicus [12]): 5%
Decrease in AP (Rattus norvegicus [13]): 32%
Decrease in blood pressure (Rattus norvegicus [14]): 32%
Decrease in CR (Rattus norvegicus [15]): -11%
inhibition at 10 µM (Homo sapiens [16]): 100%
Decrease in AP (Rattus norvegicus [17]): 37%
Decrease in blood pressure (Rattus norvegicus [18]): 16%
Decrease in AP (Rattus norvegicus [19]): 10%
Decrease in AP (Rattus norvegicus [20]): 51%
Decrease in CR (Rattus norvegicus [21]): -17%
Decrease in blood pressure (Rattus norvegicus [22]): 36%
Decrease in blood pressure (Rattus norvegicus [23]): 41%
Decrease in blood pressure (Rattus norvegicus [24]): 20%
Decrease in CR (Rattus norvegicus [25]): 10%
Decrease in CR (Rattus norvegicus [26]): -10%
Decrease in AP (Rattus norvegicus [27]): 29%
Decrease in AP (Rattus norvegicus [28]): 57%
Decrease in blood pressure (Rattus norvegicus [29]): 18%
Decrease in AP (Rattus norvegicus [30]): 15%
Decrease in CR (Rattus norvegicus [31]): -7%
Decrease in blood pressure (Rattus norvegicus [32]): 32%
Decrease in blood pressure (Rattus norvegicus [33]): 25%
Decrease in CR (Rattus norvegicus [34]): 11%
